Source: ChEMBL document CHEMBL1157620, “1-(Aryl)-6-[alkoxyalkyl]-3-azabicyclo[3.1.0]hexanes and 6-(aryl)-6-[alkoxyalkyl]-3-azabicyclo[3.1.0]hexanes: a new series of potent and selective triple reuptake inhibitors” (J Med Chem, 2010)

Experiments:
Cytochrome P450 1A2 = target: T1, Cytochrome P450 1A2 (Homo sapiens, UniProt P05177); assay: Inhibition of human CYP1A2 by fluorescence assay; assay type: ADME
T1 sequence (P05177 whole entry): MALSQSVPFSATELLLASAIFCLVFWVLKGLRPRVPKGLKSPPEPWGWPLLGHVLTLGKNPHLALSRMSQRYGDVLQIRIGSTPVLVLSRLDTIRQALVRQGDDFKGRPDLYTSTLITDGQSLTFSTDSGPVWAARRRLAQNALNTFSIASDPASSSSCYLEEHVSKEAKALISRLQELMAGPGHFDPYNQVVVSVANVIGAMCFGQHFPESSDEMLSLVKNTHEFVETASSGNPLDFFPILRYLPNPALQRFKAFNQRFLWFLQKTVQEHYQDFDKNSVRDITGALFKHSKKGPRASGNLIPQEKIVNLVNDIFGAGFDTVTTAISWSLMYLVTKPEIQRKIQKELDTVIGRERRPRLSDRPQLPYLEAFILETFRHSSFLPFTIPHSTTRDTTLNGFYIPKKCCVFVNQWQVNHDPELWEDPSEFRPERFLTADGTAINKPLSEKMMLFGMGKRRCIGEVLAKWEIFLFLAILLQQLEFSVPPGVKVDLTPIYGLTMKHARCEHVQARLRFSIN
How it was run: (§1)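 Recombinant human P450 bactosomes (0.1 mg/mL) in 50 mM phosphate, pH 7.4. Test compound at 0.1-10 μM, preincubated 10 min at 37 °C with fluorogenic substrate: ethoxyresorufin 0.5 μM (1A2), FCA 50 μM (2C9), BMC 10 μM (2C19), MMC 10 μM (2D6).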

Cytochrome P450 2C9 = Cytochrome P450 2C9 (Homo sapiens, UniProt P11712); assay: Inhibition of human CYP2C9 by fluorescence assay; assay type: ADME; how it was run: as §1
Cytochrome P450 3A4 = Cytochrome P450 3A4 (Homo sapiens, UniProt P08684); assay: Inhibition of human CYP3A4 by fluorescence assay
Cytochrome P450 2C19 = Cytochrome P450 2C19 (Homo sapiens, UniProt P33261); assay: Inhibition of human CYP2C19 by fluorescence assay; assay type: ADME; how it was run: as §1
[1] = target: Sodium-dependent noradrenaline transporter (Homo sapiens, UniProt P23975); assay: Displacement of [3H]nisoxetine from human recombinant NET expressed in BacMam virus-transduced cells by scintillation proximity assay; assay type: cell-based
How it was run: (§2)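 BacMam-transduced membranes in SPA format. SERT: 1 mg/mL beads, 6 μg/mL membranes, 3 nM [3H]citalopram. NET: 2 mg/mL beads, 40 μg/mL membranes, 10 nM [3H]nisoxetine. Incubated overnight at room temperature; pKi from pIC50 by Cheng-Prusoff.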

[2] = target: Sodium-dependent dopamine transporter (Homo sapiens, UniProt Q01959); assay: Displacement of [3H]WIN-35428 from human recombinant DAT expressed in BacMam virus-transduced cells by scintillation proximity assay; assay type: cell-based
[3] = target: Sodium-dependent serotonin transporter (Homo sapiens, UniProt P31645); assay: Displacement of [3H]citalopram from human recombinant SERT expressed in BacMam virus-transduced cells by scintillation proximity assay; assay type: cell-based; how it was run: as §2
Cytochrome P450 2D6 = Cytochrome P450 2D6 (Homo sapiens, UniProt P10635); assay: Inhibition of human […] by fluorescence assay; assay type: ADME; how it was run: as §1
Cytochrome P450 2D6, sequence (P10635 whole entry): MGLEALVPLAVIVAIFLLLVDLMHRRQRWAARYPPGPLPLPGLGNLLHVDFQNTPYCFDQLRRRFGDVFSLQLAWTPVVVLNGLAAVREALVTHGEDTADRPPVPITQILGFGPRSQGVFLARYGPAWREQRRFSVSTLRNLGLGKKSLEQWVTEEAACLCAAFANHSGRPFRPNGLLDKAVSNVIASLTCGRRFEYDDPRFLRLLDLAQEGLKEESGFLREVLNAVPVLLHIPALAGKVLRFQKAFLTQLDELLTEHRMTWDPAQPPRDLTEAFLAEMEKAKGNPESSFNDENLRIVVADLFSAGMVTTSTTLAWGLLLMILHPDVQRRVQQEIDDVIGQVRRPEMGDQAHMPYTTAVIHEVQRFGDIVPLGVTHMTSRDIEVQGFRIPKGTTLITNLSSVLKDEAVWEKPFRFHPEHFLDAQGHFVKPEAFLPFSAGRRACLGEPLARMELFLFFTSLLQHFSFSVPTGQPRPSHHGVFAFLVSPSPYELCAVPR

Cytochrome P450 2C9, sequence (P11712 whole entry): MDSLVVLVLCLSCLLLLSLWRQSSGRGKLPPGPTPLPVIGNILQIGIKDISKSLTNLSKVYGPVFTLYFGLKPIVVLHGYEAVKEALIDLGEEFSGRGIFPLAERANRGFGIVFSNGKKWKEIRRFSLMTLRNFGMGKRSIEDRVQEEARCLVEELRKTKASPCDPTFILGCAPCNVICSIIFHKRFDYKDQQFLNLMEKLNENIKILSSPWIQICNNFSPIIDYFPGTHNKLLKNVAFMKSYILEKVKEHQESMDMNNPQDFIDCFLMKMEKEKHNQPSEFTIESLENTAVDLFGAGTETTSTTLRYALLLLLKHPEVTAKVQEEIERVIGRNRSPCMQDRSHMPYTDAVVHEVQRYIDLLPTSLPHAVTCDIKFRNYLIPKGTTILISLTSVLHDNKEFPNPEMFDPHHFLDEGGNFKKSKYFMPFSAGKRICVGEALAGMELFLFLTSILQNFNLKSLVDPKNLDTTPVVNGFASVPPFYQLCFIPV
Sodium-dependent serotonin transporter, sequence (P31645 whole entry): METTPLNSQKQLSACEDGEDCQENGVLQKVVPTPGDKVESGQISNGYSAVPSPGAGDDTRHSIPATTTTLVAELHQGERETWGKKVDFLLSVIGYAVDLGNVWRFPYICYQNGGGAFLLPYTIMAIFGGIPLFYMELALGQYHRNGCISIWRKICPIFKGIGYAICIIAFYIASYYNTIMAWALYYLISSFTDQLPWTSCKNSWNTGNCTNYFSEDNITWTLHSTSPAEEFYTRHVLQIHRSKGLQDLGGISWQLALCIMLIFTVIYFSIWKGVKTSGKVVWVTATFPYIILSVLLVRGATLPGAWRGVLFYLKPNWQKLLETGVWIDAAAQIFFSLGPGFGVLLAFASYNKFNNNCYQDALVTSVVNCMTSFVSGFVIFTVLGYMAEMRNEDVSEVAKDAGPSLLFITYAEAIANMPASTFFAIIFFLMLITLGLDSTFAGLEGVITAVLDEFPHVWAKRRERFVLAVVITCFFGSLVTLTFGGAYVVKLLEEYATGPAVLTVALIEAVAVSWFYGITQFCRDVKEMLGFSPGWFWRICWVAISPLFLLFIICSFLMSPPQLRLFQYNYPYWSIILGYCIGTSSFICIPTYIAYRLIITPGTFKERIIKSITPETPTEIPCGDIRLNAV
Sodium-dependent noradrenaline transporter, sequence (P23975 whole entry): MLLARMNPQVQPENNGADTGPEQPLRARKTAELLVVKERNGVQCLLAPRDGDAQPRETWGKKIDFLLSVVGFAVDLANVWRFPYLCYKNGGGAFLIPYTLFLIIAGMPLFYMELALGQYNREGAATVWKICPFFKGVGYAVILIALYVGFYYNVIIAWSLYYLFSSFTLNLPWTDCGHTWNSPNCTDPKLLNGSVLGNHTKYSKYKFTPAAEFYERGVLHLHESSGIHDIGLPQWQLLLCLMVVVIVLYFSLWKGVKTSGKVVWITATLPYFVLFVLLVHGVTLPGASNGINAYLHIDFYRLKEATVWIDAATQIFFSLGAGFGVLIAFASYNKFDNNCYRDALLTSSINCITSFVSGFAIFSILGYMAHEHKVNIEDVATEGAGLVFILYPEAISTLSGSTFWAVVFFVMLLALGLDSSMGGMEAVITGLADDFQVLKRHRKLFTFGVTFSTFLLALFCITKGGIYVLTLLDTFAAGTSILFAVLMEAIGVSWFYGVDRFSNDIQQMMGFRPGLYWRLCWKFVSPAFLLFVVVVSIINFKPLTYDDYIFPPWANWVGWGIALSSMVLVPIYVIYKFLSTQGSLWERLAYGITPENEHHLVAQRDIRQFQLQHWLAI
Sodium-dependent dopamine transporter, sequence (Q01959 whole entry): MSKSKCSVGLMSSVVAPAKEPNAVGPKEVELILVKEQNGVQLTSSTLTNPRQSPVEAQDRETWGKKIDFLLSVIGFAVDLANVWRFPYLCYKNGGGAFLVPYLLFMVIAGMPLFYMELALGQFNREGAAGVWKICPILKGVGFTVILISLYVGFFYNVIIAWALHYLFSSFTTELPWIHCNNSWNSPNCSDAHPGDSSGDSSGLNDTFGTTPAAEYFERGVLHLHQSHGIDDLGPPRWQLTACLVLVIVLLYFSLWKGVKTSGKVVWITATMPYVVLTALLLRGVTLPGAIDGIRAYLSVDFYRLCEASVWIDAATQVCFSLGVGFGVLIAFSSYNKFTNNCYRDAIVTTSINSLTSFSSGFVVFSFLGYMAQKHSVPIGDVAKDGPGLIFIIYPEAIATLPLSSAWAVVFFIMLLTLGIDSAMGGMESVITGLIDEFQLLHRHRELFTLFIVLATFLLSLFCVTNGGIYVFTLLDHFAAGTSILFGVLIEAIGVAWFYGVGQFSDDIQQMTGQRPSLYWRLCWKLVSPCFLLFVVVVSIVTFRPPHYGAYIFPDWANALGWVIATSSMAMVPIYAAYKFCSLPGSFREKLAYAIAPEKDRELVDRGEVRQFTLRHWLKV
Cytochrome P450 2C19, sequence (P33261 whole entry): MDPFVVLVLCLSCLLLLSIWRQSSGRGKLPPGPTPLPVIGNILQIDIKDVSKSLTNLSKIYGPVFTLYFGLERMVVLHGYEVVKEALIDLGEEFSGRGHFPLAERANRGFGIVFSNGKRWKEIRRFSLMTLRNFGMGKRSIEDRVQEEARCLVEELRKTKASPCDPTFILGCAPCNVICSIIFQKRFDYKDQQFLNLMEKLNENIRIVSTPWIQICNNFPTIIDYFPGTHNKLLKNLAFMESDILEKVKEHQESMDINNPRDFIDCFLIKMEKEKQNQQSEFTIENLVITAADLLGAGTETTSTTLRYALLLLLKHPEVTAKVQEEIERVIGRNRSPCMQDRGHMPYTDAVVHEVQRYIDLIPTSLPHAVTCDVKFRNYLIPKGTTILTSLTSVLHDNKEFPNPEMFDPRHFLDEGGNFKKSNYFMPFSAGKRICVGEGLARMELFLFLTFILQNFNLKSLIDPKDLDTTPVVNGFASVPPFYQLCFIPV
Cytochrome P450 3A4, sequence (P08684 whole entry): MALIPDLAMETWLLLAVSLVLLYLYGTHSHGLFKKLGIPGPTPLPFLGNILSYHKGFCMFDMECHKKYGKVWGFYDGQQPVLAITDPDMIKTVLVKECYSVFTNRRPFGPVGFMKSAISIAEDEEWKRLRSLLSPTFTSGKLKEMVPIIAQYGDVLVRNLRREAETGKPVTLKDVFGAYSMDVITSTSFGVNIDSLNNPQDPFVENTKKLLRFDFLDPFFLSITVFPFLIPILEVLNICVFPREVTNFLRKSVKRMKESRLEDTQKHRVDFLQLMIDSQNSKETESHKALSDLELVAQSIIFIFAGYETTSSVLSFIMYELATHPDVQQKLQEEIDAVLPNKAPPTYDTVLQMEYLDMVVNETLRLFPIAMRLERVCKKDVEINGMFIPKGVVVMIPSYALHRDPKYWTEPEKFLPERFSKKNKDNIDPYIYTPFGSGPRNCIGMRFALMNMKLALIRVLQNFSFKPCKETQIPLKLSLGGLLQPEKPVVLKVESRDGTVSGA

| SMILES | IC50 (Cytochrome P450 1A2) [nM] | IC50 (Cytochrome P450 2C9) [nM] | IC50 (Cytochrome P450 3A4) [nM] | IC50 (Cytochrome P450 2C19) [nM] | Ki [1] [nM] | Ki [2] [nM] | Ki [3] [nM] | IC50 (Cytochrome P450 2D6) [nM] | pKi [2] |
| --- | --- | --- | --- | --- | --- | --- | --- | --- | --- |
| Clc1ccc([C@@]2(COC3CCC3)[C@@H]3CNC[C@@H]32)cc1Cl | > 10000 | > 10000 | 3000 | > 10000 | 2.51 | 6.31 | 0.398 | > 10000 | – |
| CC(C)OCC[C@]1(c2ccc(Cl)c(Cl)c2)[C@@H]2CNC[C@@H]21 | – | – | – | – | 1.58 | 6.31 | 0.316 | – | – |
| Clc1ccc([C@@]2(COCC3CC3)[C@@H]3CNC[C@@H]32)cc1Cl | > 10000 | > 10000 | – | > 10000 | 7.94 | 10 | 0.631 | 1000 | – |
| COCC[C@]1(c2ccc(Cl)c(Cl)c2)[C@@H]2CNC[C@@H]21 | – | – | – | – | 7.94 | 10 | 0.316 | – | – |
| CCOCC[C@]1(c2ccc(Cl)c(Cl)c2)[C@@H]2CNC[C@@H]21 | – | – | – | – | 7.94 | 15.8 | 0.501 | < 100 | – |
| FC(F)(F)COC[C@]1(c2ccc(Cl)c(Cl)c2)[C@@H]2CNC[C@@H]21 | – | – | – | – | 25.1 | 25.1 | 1 | 300 | – |
| Clc1ccc([C@@]2(CCOC3CCC3)[C@@H]3CNC[C@@H]32)cc1Cl | – | – | – | – | 3.98 | 6.31 | 0.2 | – | – |
| COCC[C@H]1[C@]2(C)CNC[C@]12c1ccc(Cl)c(Cl)c1 (racemic) | – | – | – | – | 3.16 | 63.1 | 0.794 | – | – |
| OC[C@@H]1[C@@H]2CNC[C@]12c1ccc(Cl)c(Cl)c1 (racemic) | – | – | – | – | 182 | 479 | 51.3 | – | – |
| Cc1cnc([C@H]2[C@@H]3CNC[C@@]32c2ccc(Cl)c(Cl)c2)o1 (racemic) | – | – | – | – | 20 | 126 | 15.8 | – | – |
| CCC(C)OCC[C@]1(c2ccc(Cl)c(Cl)c2)[C@@H]2CNC[C@@H]21 (mixture of isomers) | – | – | – | – | 3.98 | 5.01 | 0.316 | – | – |
| CCOCC[C@H]1[C@@H]2CNC[C@]12c1ccc(Cl)c(Cl)c1 (racemic) | – | – | – | – | 3.98 | 79.4 | 0.794 | – | – |
| OCC[C@H]1[C@@H]2CNC[C@]12c1ccc(Cl)c(Cl)c1 (racemic) | – | – | – | – | 7.94 | 79.4 | 2.51 | – | – |
| CCC(C)OC[C@]1(c2ccc(Cl)c(Cl)c2)[C@@H]2CNC[C@@H]21 (mixture of isomers) | – | – | – | – | 2 | 7.94 | 0.251 | – | – |
| Fc1ccc(OC[C@H]2[C@@H]3CNC[C@@]32c2ccc(Cl)c(Cl)c2)cc1 (racemic) | – | – | – | – | 39.8 | 79.4 | 1.26 | – | – |
| CCC[C@H]1[C@@H]2CNC[C@]12c1ccc(Cl)c(Cl)c1 (racemic) | – | – | – | – | 2 | 25.1 | 1 | – | – |
| COC[C@@H]1[C@@H]2CNC[C@]12c1ccc(Cl)c(Cl)c1 (racemic) | – | – | – | – | 1290 | 661 | 72.4 | – | – |
| Clc1ccc([C@]23CNC[C@H]2[C@@H]3COC2CCCCC2)cc1Cl (racemic) | – | – | – | – | 2 | 20 | 1 | – | – |
| OC[C@H]1[C@@H]2CNC[C@]12c1ccc(Cl)c(Cl)c1 (racemic) | – | – | – | – | 28.8 | 457 | 15.5 | – | – |
| Clc1ccc([C@]23CNC[C@H]2[C@H]3COCC2CC2)cc1Cl (racemic) | – | – | – | – | 126 | 501 | 31.6 | – | – |
| CN(C)C[C@H]1[C@@H]2CNC[C@@]21c1ccc(Cl)c(Cl)c1 (racemic) | – | – | – | – | 31.6 | 631 | 3.98 | – | – |
| COCC[C@H]1[C@@]2(c3ccc(Cl)c(Cl)c3)CNC[C@]12C (relative stereo) | – | – | – | – | 1000 | 126 | 31.6 | – | – |
| Clc1ccc([C@]23CNC[C@H]2[C@@H]3COC2CCCC2)cc1Cl (relative stereo) | – | – | – | – | 0.158 | 2.51 | 0.251 | – | – |

| SMILES | IC50 (Cytochrome P450 1A2) [nM] | IC50 (Cytochrome P450 2C9) [nM] | IC50 (Cytochrome P450 3A4) [nM] | IC50 (Cytochrome P450 2C19) [nM] | Ki [1] [nM] | Ki [2] [nM] | Ki [3] [nM] | IC50 (Cytochrome P450 2D6) [nM] | pKi [2] |
| --- | --- | --- | --- | --- | --- | --- | --- | --- | --- |
| CSC[C@H]1[C@@H]2CNC[C@@]21c1ccc(Cl)c(Cl)c1 (relative stereo) | – | – | – | – | 1.58 | 39.8 | 0.398 | – | – |
| Clc1ccc([C@]23CNC[C@H]2[C@@H]3COCC2CC2)cc1Cl (relative stereo) | – | – | – | – | 15.8 | 200 | 5.01 | – | – |
| CCCOC[C@H]1[C@@H]2CNC[C@@]21c1ccc(Cl)c(Cl)c1 (relative stereo) | – | – | – | – | 31.6 | 251 | 9.55 | – | – |
| CC(C)OC[C@H]1[C@@H]2CNC[C@@]21c1ccc(Cl)c(Cl)c1 (relative stereo) | – | – | – | – | 200 | 251 | 39.8 | – | – |
| CCOC[C@H]1[C@@H]2CN(C)C[C@]12c1ccc(Cl)c(Cl)c1 (relative stereo) | – | – | – | – | 15.8 | 39.8 | 1.26 | – | – |
| CCOC[C@H]1[C@@H]2CNC[C@@]21c1ccc(Cl)c(Cl)c1 (relative stereo) | > 9000 | > 9000 | > 9000 | > 9000 | 1.58 | 25.1 | 0.398 | 4000 | – |
| Clc1ccc([C@]23CNC[C@H]2[C@@H]3COC2CCC2)cc1Cl (relative stereo) | – | – | – | – | 0.501 | 3.98 | 0.316 | – | – |
| COC[C@H]1[C@@H]2CNC[C@@]21c1ccc2ccccc2c1 (relative stereo) | – | – | – | – | 316 | 398 | 12.6 | – | – |
| Clc1ccc([C@@]23CNC[C@@H]2[C@H]3COC2CCC2)cc1Cl (stereo in doubt) | – | – | – | – | 158 | 251 | 25.1 | – | – |
| COC[C@H]1[C@@H]2CNC[C@@]21c1ccc(Cl)c(Cl)c1 (stereo in doubt) | – | – | – | – | 3.16 | 110 | 1.51 | – | – |
| Clc1ccc([C@]23CNC[C@H]2[C@@H]3COC2CCCC2)cc1Cl (stereo in doubt) | – | – | – | – | 0.794 | 6.31 | 0.501 | – | – |
| Clc1ccc([C@@]23CNC[C@@H]2[C@H]3COC2CCCC2)cc1Cl (stereo in doubt) | – | – | – | – | 12.6 | 100 | 7.94 | – | – |
| Cc1csc(C[C@H]2[C@@H]3CNC[C@@]32c2ccc(Cl)c(Cl)c2)n1 (stereo in doubt) | – | – | – | – | 0.316 | – | 0.2 | – | 7.7 |
| CCCOC[C@@H]1[C@H]2CNC[C@]21c1ccc(Cl)c(Cl)c1 (stereo in doubt) | – | – | – | – | 0.631 | 12.6 | 0.251 | – | – |
| CSC[C@H]1[C@@H]2CNC[C@@]21c1ccc(Cl)c(Cl)c1 (stereo in doubt) | – | – | – | – | 5.01 | 79.4 | 0.794 | – | – |
| CSC[C@@H]1[C@H]2CNC[C@]21c1ccc(Cl)c(Cl)c1 (stereo in doubt) | – | – | – | – | 316 | 63.1 | 25.1 | – | – |
| COC[C@@H]1[C@H]2CNC[C@]21c1ccc(Cl)c(Cl)c1 (stereo in doubt) | – | – | – | – | 224 | 513 | 25.7 | – | – |
| Clc1ccc([C@]23CNC[C@H]2[C@@H]3COCC2CC2)cc1Cl (stereo in doubt) | – | – | – | – | 1.95 | 25.1 | 0.955 | – | – |
| CCCOC[C@H]1[C@@H]2CNC[C@@]21c1ccc(Cl)c(Cl)c1 (stereo in doubt) | – | – | – | – | 0.501 | 20 | 0.501 | – | – |
| CC(C)OC[C@H]1[C@@H]2CNC[C@@]21c1ccc(Cl)c(Cl)c1 (stereo in doubt) | – | – | – | – | 0.398 | 7.94 | 0.2 | – | – |
| Cc1csc(C[C@@H]2[C@H]3CNC[C@]32c2ccc(Cl)c(Cl)c2)n1 (stereo in doubt) | – | – | – | – | 79.4 | 50.1 | 15.8 | – | – |
| Clc1ccc([C@]23CNC[C@H]2[C@@H]3COC2CCC2)cc1Cl (stereo in doubt) | – | – | – | – | 1.26 | 12.6 | 0.631 | – | – |
| COC[C@H]1[C@@H]2CNC[C@@]21c1ccc2ccccc2c1 (stereo in doubt) | – | – | – | – | 1 | 50.1 | 0.158 | – | – |
